Screening data deposited in PubChem by Johns Hopkins Ion Channel Center.
Most compounds without a hit are left out; they make up all but 3.5% or so of the library.
MrgX1 PAM: allosterically activates human MrgX1 receptor signaling; Q96LB2; MrgX1-HEK293, Fluo-4 calcium flux, FDSS; active compounds read high; B-score at 10 µM; hit rate 0.63% among 310,000;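 active means plate-corrected calcium response at least 3 library SD above typical, normal starting fluorescence, not activating the receptor alone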;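 further: compound read alongside a low EC10 to EC30 dose of BAM8-22 agonist; peak minus trough fluorescence over baseline measured at the second addition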
Target sequence (Q96LB2 whole entry, looked up): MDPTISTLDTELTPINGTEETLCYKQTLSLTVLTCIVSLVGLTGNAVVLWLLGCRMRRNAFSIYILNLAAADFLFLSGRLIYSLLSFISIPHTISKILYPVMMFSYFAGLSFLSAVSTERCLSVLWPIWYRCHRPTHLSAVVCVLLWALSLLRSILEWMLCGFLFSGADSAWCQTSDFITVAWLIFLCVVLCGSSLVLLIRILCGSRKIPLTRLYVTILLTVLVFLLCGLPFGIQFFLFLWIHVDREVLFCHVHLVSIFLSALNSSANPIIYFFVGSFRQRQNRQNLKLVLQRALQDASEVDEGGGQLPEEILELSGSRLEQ
MrgX1 ag: agonists of human MrgX1 receptor. MrgX1-HEK293 cells, Fluo-4 calcium fluorescence, agonist mode; active compounds read high. B-score at 10 µM. hit rate 0.44% among 310,000. AID 588627;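 active means calcium response B-score plate-corrected fluorescence ratio at least 3 library SD, with starting fluorescence B-score inside 5 SD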
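Test system: HEK293 cells stably expressing human MrgX1 receptor; amount: 15,000 cells per well; doses: compound delivered in addition one of three; times: overnight plating before 1 h dye loading; detection: Fluo-4 NW calcium-flux fluorescence, kinetic read; read-out basis: B-scored fluorescence response ratio; controls: positive and negative controls per plate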
RGS4 pot: RGS4 potentiation or activation | HEK293 M3R/inducible RGS4, carbachol calcium flux Fluo4; active compounds read low | hit rate 0.92% among 310,000 | B-score at 10 µM;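 active means B-score of the integrated calcium signal more than 4 SD below the library mean, with starting fluorescence not abnormally high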;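 further: negative B-score means reduced calcium response which marks RGS4 activation or potentiation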
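System – HEK293 FlpIn-TREx cells, stable M3R, doxycycline-inducible RGS4 · Reagent – ECmax carbachol challenge · Times – compound preincubation 20 min at room temperature before agonist · Technique – Fluo4 fluorescence kinetic imaging of calcium · Measure – B score of integrated Fluo4 ratio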
RGS4 inh: human RGS4 inhibition. HEK293 M3R/RGS4 inducible, Fluo-4 calcium flux; active compounds read high; triggered by carbachol at its EC20. B-score at 10 µM. hit rate 0.45% among 310,000;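 active means B-score, a plate-corrected calcium signal, over three deviations above library mean, with baseline fluorescence within five deviations of library mean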;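 further: RGS4 expression induced by doxycycline in cells with stable M3 receptor; B-score is computed from the integrated fluorescence ratio over baseline after carbachol; higher B-score means a larger calcium signal and so more RGS4 inhibition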
Target sequence (P49798 whole entry, looked up): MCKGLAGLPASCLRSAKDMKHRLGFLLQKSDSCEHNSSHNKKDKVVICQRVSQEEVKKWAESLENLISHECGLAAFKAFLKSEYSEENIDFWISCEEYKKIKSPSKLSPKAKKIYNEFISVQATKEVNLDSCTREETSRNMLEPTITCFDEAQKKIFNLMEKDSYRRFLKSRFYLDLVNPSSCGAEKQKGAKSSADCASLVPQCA
MrgX1 antagonist: blocks BAM8-22 activation of human MrgX1 receptor; hit rate 1.3% among 310,000; Q96LB2; B-score at 10 µM; MRGX1-HEK293 calcium flux, Fluo-4, BAM8-22 antagonism; active compounds read low;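 active means calcium-response B-score plate-corrected more than 3 library SD below zero, starting fluorescence within 5 deviations, no agonist response on first addition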;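 further: peak minus trough fluorescence over baseline after final BAM8-22 challenge near maximal dose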
MrgX1 PAM conf: reconfirmed allosteric activator of human MrgX1 receptor; shares compounds with MrgX1 PAM; MrgX1-HEK293, Fluo-4 calcium fluorescence, FDSS; activation (ratio percentage), % at 10 µM; hit rate 13% among 1,200; AID 602413;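 active means ratio at least 3 SD above the weak peptide control, stable starting fluorescence, no direct agonism earlier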;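 further: compound followed by low BAM8-22 agonist challenge near EC20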
HEK293 Ca flux: counter-screen for MrgX1 antagonists: effect in parental HEK293 cells | shares compounds with MrgX1 antagonist | hit rate 2% among 4,000 | AID 624111 | fluorescence ratio F(max-min)/F0 at 10 µM | Fluo-4 calcium fluorescence, FDSS;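 active means duplicate-averaged calcium fluorescence ratio at least three times the standard deviation of buffer wells, a nonspecific response in parental cells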
HEK293 Ca counter: MrgX1 allosteric activator counter-screen hit in parental HEK293 cells; shares compounds with MrgX1 antagonist; parental HEK293 calcium flux, Fluo-4 fluorescence ratio; active compounds read high; fluorescence ratio F(max-min)/F0 at 10 µM; hit rate 0.4% among 4,000;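 active means calcium fluorescence ratio, averaged over duplicates, at least 3 SD of the buffer-well ratio, meaning a nonspecific response in receptor-free cells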;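 further: untransfected parental HEK293 lacking MrgX1 used as counterscreen for MrgX1 allosteric activators; fluorescence change taken during the second addition on a kinetic imager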
HEK293 Ca cntr2: activity in parental HEK293 cells lacking MrgX1 receptor; shares compounds with MrgX1 antagonist; Fluo-4 calcium fluorescence (FDSS); active compounds read high; fluorescence ratio F(max-min)/F0 at 10 µM; hit rate 8.7% among 4,000; AID 624115;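 active means calcium fluorescence ratio at least three times the spread of buffer wells, meaning a non-specific response in parental cells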
Hits are given with their value; 0 = inactive; - = not tested or not shown.

SMILES	MrgX1 PAM	MrgX1 ag	RGS4 pot	RGS4 inh	MrgX1 antagonist	MrgX1 PAM conf	HEK293 Ca flux	HEK293 Ca counter	HEK293 Ca cntr2
CC(C)(C)c1ccc(C(=O)NCCC(=O)NCc2cccs2)cc1	0	0	0	0	0	-	-	-	-
CCN1CCc2c(OCc3ccccc3)cccc2C1=O	11	0	0	0	0	0	0	0	0
CSCC[C@H](NC(=O)[C@H](Cc1ccccc1)n1c(=O)[nH]c2ccccc2c1=O)C(=O)N[C@@H](Cc1ccccc1)C(=O)O	0	0	0	0	0	-	-	-	-
COc1ccc(CNc2ccccc2)cc1Br	9.4	0	0	0	0	0	0	0	0
Oc1ccccc1CNc1cnc2ccccc2c1	0	0	0	0	0	-	-	-	-
COc1ccc(-c2csc(NC(=O)C3CSC4(C)CCC(=O)N34)n2)cc1OC (centres undefined)	11	0	0	0	0	9.1%	0	0	0
COc1ccccc1NC(=O)c1ccc2c(c1)CCN2S(C)(=O)=O	0	0	0	0	0	-	-	-	-
Cc1cccc(/C=C/C(=O)c2ccc(NC3=NCCCS3)cc2)c1	0	0	0	0	0	-	-	-	-
O=C(CN1C(=O)C2C3CC(C(Br)C3Br)C2C1=O)N1CCN(Cc2ccccc2)CC1 (centres undefined)	7.7	0	0	0	0	0	0	0	0
Cc1ccc(CC(CC(=O)O)C(=O)Nc2ccc(Cl)cc2)cc1 (centres undefined)	0	0	0	0	0	-	-	-	-
COC(=O)c1ccccc1NC(=O)c1ccccc1N(C)S(C)(=O)=O	10.3	0	0	0	0	0	0	0	0
Cc1ccc(C(C(=O)NC2CCCC2)N(Cc2ccccc2)C(=O)c2csnn2)o1 (centres undefined)	0	0	0	0	0	-	-	-	-
CCc1ccc(NC(=O)c2ccccc2Br)cc1	0	0	0	0	0	-	-	-	-
COc1ccc(C(=O)Nn2c(C)nc3ccccc3c2=O)cc1[N+](=O)[O-]	0	0	0	0	0	-	-	-	-
COc1ccc(N(CC(=O)Nc2cccnc2)S(=O)(=O)c2ccccc2)cc1Cl	16	0	0	0	0	0	0	0	0
CC(C)n1nc(C(=O)Nc2nc3ccc(S(C)(=O)=O)cc3s2)c2ccccc2c1=O	0	0	0	0	0	-	-	-	-
O=C1N/C(=C/c2ccc(Br)cc2)C(O)=C1C=NCc1ccccc1	0	0	0	0	0	-	-	-	-
Cc1cc(C)cc(-c2nnc(SCc3ccc(C(=O)O)cc3)o2)c1	7.4	0	0	0	0	0	0	0	0
O=C1C2CC=C(Cl)CC2C(=O)N1CCCCCCN1C(=O)C2CC=C(Cl)CC2C1=O (centres undefined)	6.5	0	0	0	0	0	0	0	0
Cc1cc(C)n2c(SCC(=O)Nc3ccc(F)cc3)nnc2n1	14	0	0	0	0	0	0	0	0
CC1CN(C(=O)Nc2ccc(F)cc2F)CC(C)O1 (centres undefined)	0	0	0	0	0	-	-	-	-
Cc1ccc(S(=O)(=O)N2CCOCC2)cc1NC(=O)COC(=O)c1cc(=O)[nH]c2ccccc12	9.8	0	0	0	0	0	0	0	0
COCCN1CCN(Cc2nc(C3(c4ccc(C)cc4)CCCC3)no2)CC1	9	0	0	0	0	0	0	0	0
O=S(=O)(Cc1c(F)cccc1Cl)c1ncn[nH]1	0	0	0	0	0	-	-	-	-
CC(C)(C)c1ccc(CN2N=C(/C=C/c3ccccc3)CCC2=O)cc1	0	0	0	0	0	-	-	-	-
SMILES	MrgX1 PAM	MrgX1 ag	RGS4 pot	RGS4 inh	MrgX1 antagonist	MrgX1 PAM conf	HEK293 Ca flux	HEK293 Ca counter	HEK293 Ca cntr2
O=C(COc1ccccc1F)NC12CC3CC(CC(C3)C1)C2	6.6	0	0	0	0	0	0	0	0
c1ccc(-c2noc(-c3cccc4ccccc34)n2)nc1	8.4	0	0	0	0	0	0.53	0	0
CCc1c(C)nc(SCC(=O)NNC(=O)c2ccco2)[nH]c1=O	0	0	0	0	0	-	-	-	-
COC(=O)c1[nH]c2ccc(C)cc2c1NC(=O)CN1CCC(C)CC1	7.84	0	0	0	0	0	0	0	0
O=C(Nc1ccc(N2CCN(C(=O)c3ccccc3F)CC2)cc1)c1cncc(Br)c1	0	0	0	0	0	-	-	-	-
Nc1c2c(nc3ccc(Br)cc13)N(Cc1ccccc1)CC2	8.3	0	0	0	0	0	0	0	0
CCOc1ccccc1Nc1ccnc2cc(Cl)ccc12	11	0	0	0	0	0	0	0	0
O=C(O)CCCN1C(=O)/C(=C\c2ccco2)SC1=S	-	-	0	0	-	-	-	-	-
Cc1ccc(NC2=NC(c3ccccc3)n3c(nc(C)cc3=O)N2)c(C)c1 (centres undefined)	122	0	0	0	0	0	0	0	0
CC(=O)N1CCc2cc(Br)cc(S(=O)(=O)NCCN3CCCCC3C)c21 (centres undefined)	9.1	0	0	0	0	0	0	0	0
Cc1ccc(NC(=S)NNC(=O)CSc2nc3ccccc3c(=O)n2-c2ccc(C)cc2)cc1	21	0	0	0	0	0	0	0	0
Cc1cc2cc(C)c3nnc(SCC(=O)Nc4ccc(S(=O)(=O)N5CCCCC5)cc4)n3c2cc1C	0	0	0	0	0	-	-	-	-
CC(=O)N(CCC1(c2ccc(C)cc2)CCOC(C(C)C)C1)Cc1ccco1 (centres undefined)	10	0	0	0	0	0	0	0	0
c1ccc(CCCCNCC2COc3ccccc3O2)cc1 (centres undefined)	0	0	0	0	0	-	-	-	-
Cc1ccc(CC2C(=O)N(c3cc(C)ccc3C)C(=O)C2C)cc1 (centres undefined)	0	0	0	0	0	-	-	-	-
CC(=O)c1cc2c(cc1NC(=O)CN1CCCCC1C)OCO2 (centres undefined)	11.3	0	0	0	0	0	0	0	0
Cc1ccc(-c2csc(NC(=O)C3CC=CCC3C(=O)O)c2C(=O)OC(C)C)cc1 (centres undefined)	7.3	0	0	0	0	0	0	0	0
O=C(COC(=O)C12CC3CC(CC(C3)C1)C2)Nc1ccccc1F	13	0	0	0	0	0	0	0	0
O=C(Nc1nc2n(n1)C(c1ccccc1)CC(c1ccc(Cl)cc1)N2)c1ccco1 (centres undefined)	7.3	0	0	0	0	0	0	0	0
